Laboratory results taken from ChEMBL document CHEMBL1131173, “Alkoxypsoralens, novel nonpeptide blockers of Shaker-type K+ channels: synthesis and photoreactivity” (J Med Chem, 1998).

Key:
[1] = (§1) Compound was tested for in vitro phototoxicity against nauplii of Artemia salina in daylight
How it was run: (§2)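 Artemia salina nauplii were hatched for 48 h, and ten per vial were placed in 3 mL seawater containing compound from 100 nM upward in methanol. Incubation was at 25 °C either under daylight or under added UV-A (1.3 mW/cm2, incident dose 112 J/cm2). Dead nauplii were counted at 24 h to give LC50. Run in triplicate.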

[2] = compound was tested for production of singlet oxygen, measured as decrease in absorbance of N,N-dimethyl-p-nitrosoaniline (RNO) at 440 nm after 5 hr of UV-A irradiation; type: ADME; conditions: 10 µM
How it was run: (§3)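 Singlet oxygen generation by compound at 10 µM in O2-saturated solution, read as RNO bleaching. Absorbance decrease was measured at 440 nm after 5 h of UV-A irradiation (4.5 mW/cm2, incident dose 81 J/cm2).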

[3] = biological target: Potassium voltage-gated channel subfamily A member 3 (Mus musculus, UniProt P16390); assay: Blockade of peak Kv1.3 potassium currents; type: functional
How it was run: (§4)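 Channels expressed in mammalian cells and recorded by whole-cell patch clamp. Each compound was applied at several concentrations, and the apparent dissociation constant Kd was calculated for block of peak K+ current.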

[4] = tested on: Nucleic Acid; assay: Photobinding to Poly(dA-dT)-Poly(dA-dT)-DNA after UV-A irradiation; type: nucleic-acid assay
How it was run: (§5)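 Poly(dA-dT)-poly(dA-dT) at 10 µM in 0.1 M MOPS, pH 7.0, with compound at a 1:1 compound:DNA ratio. Samples were kept 30 min in the dark or irradiated 30 min at 365 nm (4.5 mW/cm2, 8.1 J/cm2). Melting profiles gave ΔTm = Tm(DNA+drug) − Tm(DNA), as the mean of three determinations.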

[5] = biological target: T1, Potassium voltage-gated channel subfamily A member 1 (Homo sapiens, UniProt Q09470); assay: Selectivity of K+ current blockade given by Bk/BNa in Xenopus laevis; type: functional
How it was run: (§6)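 On the Ranvier node, compound was tested at 25 µM. Steady-state K+ current block (BK) was normalized to currents in normal bathing medium. Peak Na+ current block was measured at 70 mV pulse amplitude and normalized the same way. Selectivity S = BK/BNa.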

[6] = tested on: Nucleic Acid; assay: Photobinding to Poly(dA-dT)-Poly(dA-dT)-DNA in dark, determined by the shift of thermal transition temperature; type: nucleic-acid assay; how it was run: as §5
[7] = (§7) Compound was tested for in vitro phototoxicity against nauplii of Artemia salina after UV-irradiation; how it was run: as §2
[8] = biological target: T1, Potassium voltage-gated channel subfamily A member 1; assay: K+ channel blocking activity as blockade at 25 uM in Xenopus laevis Ranvier nodes; type: functional; how it was run: as §6
[9] = Compound was tested for production of single oxygen, measured as decrease in absorbance of N,N-dimethyl-p-nitrosoaniline (RNO) at 440 nm after 5 hr of UV-A irradiation; type: ADME; conditions: 10 µM
How it was run: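 Singlet oxygen from compound at 10 µM was measured in O2-saturated solution by bleaching of N,N-dimethyl-p-nitrosoaniline. The read-out was the fall in absorbance at 440 nm after 5 h of UV-A (4.5 mW/cm2, incident dose 81 J/cm2).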

[10] = biological target: Potassium voltage-gated channel subfamily A member 6 (Homo sapiens, UniProt P17658); assay: Blockade of peak K+ currents against Kv1.6 gene; type: functional
How it was run: (§8)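 Whole-cell patch-clamp recording of cloned channels expressed in mammalian cells. Each compound was tested at several concentrations, and an apparent Kd for block of peak K+ current was calculated.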

[11] = biological target: T1, Potassium voltage-gated channel subfamily A member 1; assay: Blockade of peak K+ currents against Kv1.1 gene; type: functional; how it was run: as §4
[12] = tested on: Artemia salina; assay: Photoinduced dose modification against nauplii of Artemia salina; type: functional
How it was run: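 Artemia salina nauplii were collected 48 h after hatching, ten per vial in 3 mL seawater, with compound from 100 nM upward; methanol was the vehicle. Vials were incubated at 25 °C under daylight or with added UV-A (1.3 mW/cm2, incident dose 112 J/cm2). Dead nauplii were counted at 24 h to give LC50. Assays were run in triplicate.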

[13] = biological target: Potassium voltage-gated channel subfamily A member 2 (Homo sapiens, UniProt P16389); assay: Blockade of peak K+ currents against Kv1.2 gene; type: functional; how it was run: as §4
[14] = biological target: T2, Voltage-gated potassium channel KCNC1 (Homo sapiens, UniProt P48547); assay: Blockade of peak K+ currents against Kv3.1 gene; type: functional; how it was run: as §4
T2 sequence (P48547 whole entry): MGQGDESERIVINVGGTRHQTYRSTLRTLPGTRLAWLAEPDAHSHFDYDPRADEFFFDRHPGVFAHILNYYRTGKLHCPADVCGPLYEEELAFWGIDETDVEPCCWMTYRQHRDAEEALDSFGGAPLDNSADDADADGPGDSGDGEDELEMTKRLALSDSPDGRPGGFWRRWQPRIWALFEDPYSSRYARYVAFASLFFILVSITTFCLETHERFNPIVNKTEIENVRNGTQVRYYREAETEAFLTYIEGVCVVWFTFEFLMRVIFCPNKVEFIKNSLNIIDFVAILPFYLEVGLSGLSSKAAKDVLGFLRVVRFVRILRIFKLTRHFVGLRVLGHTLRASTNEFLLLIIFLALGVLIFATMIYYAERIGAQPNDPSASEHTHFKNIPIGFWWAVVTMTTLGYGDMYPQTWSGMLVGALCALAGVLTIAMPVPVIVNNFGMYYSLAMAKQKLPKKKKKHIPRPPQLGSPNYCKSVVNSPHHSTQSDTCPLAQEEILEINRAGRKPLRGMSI

[15] = biological target: Potassium voltage-gated channel subfamily A member 5 (Homo sapiens, UniProt P22460); assay: Blockade of peak K+ currents against Kv1.5 gene; type: functional; how it was run: as §8
[16] = Compound was tested for production of singlet oxygen, measured as decrease in absorbance of N,N-dimethyl-p-nitrosoaniline (RNO) at 440 nm after 5 hr of UV-A irradiation; type: ADME; conditions: 10 µM; how it was run: as §3
[17] = tested on: Artemia salina; assay: as §7; type: functional; conditions: light or radiation study; how it was run: as §2
[18] = tested on: Artemia salina; assay: as §1; type: functional; conditions: light or radiation study; how it was run: as §2

Sequence of Potassium voltage-gated channel subfamily A member 3 (P16390 whole entry): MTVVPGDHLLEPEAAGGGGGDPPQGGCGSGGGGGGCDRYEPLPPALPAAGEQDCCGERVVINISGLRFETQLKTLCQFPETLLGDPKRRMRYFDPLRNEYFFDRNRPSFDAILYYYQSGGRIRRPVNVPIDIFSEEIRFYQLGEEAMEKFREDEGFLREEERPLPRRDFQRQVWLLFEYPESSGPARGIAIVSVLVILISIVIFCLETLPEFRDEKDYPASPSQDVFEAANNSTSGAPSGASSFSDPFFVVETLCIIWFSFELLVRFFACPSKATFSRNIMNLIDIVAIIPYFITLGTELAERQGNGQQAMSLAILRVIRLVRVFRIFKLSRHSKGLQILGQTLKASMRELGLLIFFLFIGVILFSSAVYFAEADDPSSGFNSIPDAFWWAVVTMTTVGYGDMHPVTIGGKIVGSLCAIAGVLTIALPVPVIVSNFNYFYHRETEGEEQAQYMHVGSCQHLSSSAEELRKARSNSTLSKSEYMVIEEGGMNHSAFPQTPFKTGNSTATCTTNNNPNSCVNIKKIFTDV
Sequence of Potassium voltage-gated channel subfamily A member 2 (P16389 whole entry): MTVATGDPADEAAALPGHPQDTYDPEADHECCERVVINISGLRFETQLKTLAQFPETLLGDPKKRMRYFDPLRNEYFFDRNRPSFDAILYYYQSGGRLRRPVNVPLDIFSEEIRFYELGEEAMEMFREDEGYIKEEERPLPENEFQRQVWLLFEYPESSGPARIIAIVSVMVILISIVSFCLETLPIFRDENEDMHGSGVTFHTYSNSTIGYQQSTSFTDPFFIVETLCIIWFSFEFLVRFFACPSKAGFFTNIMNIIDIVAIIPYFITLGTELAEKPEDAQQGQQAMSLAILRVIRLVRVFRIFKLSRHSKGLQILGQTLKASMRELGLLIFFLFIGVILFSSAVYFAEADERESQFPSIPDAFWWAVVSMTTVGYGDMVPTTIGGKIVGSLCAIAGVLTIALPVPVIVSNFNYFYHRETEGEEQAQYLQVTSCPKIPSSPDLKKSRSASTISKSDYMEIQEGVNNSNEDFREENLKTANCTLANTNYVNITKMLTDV
T1 sequence (Q09470 whole entry): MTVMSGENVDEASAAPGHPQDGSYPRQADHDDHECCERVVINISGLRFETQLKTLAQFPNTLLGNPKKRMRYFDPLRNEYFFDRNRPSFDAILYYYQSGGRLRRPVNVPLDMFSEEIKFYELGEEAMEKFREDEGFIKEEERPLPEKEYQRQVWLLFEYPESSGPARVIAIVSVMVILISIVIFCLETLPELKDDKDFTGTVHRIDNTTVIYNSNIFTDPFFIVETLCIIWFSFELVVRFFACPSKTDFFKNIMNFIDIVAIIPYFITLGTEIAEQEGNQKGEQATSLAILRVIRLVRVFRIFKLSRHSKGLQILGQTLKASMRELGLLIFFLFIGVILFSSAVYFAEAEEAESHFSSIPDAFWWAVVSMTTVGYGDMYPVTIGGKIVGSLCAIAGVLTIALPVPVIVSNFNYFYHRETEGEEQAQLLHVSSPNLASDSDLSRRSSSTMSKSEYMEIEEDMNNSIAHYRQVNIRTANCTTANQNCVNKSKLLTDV
Sequence of Potassium voltage-gated channel subfamily A member 6 (P17658 whole entry): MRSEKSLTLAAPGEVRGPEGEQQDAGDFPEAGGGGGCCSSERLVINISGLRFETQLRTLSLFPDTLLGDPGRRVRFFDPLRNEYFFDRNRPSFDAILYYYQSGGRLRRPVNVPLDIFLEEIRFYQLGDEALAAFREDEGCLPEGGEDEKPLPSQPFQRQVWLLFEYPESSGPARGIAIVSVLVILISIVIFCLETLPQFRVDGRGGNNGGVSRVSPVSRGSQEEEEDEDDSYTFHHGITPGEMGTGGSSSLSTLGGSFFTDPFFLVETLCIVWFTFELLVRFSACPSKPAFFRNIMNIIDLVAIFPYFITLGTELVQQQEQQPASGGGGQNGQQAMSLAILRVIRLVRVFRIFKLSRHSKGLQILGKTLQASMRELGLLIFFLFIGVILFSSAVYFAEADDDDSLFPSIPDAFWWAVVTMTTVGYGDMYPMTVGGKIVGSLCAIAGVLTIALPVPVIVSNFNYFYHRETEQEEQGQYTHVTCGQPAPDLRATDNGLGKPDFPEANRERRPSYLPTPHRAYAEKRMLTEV
Sequence of Potassium voltage-gated channel subfamily A member 5 (P22460 whole entry): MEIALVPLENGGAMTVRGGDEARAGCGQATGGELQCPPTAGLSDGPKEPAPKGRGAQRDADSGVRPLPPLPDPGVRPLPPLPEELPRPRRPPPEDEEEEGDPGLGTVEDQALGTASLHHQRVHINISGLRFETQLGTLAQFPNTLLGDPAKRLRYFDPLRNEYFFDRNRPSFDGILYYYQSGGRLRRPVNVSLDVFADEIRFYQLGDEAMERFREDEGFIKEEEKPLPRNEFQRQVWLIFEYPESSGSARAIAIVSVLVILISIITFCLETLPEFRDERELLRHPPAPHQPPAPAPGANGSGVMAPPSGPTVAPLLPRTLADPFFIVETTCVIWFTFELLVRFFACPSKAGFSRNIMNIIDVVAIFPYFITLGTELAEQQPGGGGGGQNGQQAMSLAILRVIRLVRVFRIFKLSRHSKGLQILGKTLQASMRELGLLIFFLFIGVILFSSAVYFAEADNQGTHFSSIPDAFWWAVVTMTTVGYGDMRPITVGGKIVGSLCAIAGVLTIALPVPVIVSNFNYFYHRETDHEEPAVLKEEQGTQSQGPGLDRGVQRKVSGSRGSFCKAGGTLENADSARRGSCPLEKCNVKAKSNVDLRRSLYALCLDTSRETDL

Row | Compound | LC50 [1] [µM] | ΔTm [4] [°C] | Selectivity [5] | ΔTm [6] [°C] | LC50 [7] [nM] | BK [8] [%] | Dose modification [12] | further results
1 | COCc1c2occc2c(OC)c2ccc(=O)oc12 | > 100 | 1 | 26 | 1 | > 100000 | 35 |  | O2 production [2]: 4%; Kd [3]: 28 µM
2 | COc1c2ccoc2cc2oc(=O)ccc12 [BERGAPTEN] | > 100 | 13 | 14 | 0.5 | 2500 | 52 | >40 | O2 production [9]: 5%; Kd [10]: 187 µM; Kd [3]: 101 µM; Kd [11]: > 200 µM; Kd [13]: 41 µM; Kd [14]: 111 µM; Kd [15]: 177 µM
3 | CC1COc2cc3oc(=O)ccc3cc21 (centres undefined) | > 100 | 0.5 | 3 | 0.5 | 25000 | 23 | >4 | O2 production [16]: 100%
4 | COCc1cc(=O)oc2cc3occ(-c4ccccc4)c3cc12 |  |  | 2 |  |  | 27 |  | 
5 | CCOCc1c2ccoc2c(OC)c2oc(=O)ccc12 |  | 1.5 | 2 | 2 |  | 16 |  | O2 production [2]: 7%
6 | Cc1coc2cc3oc(=O)cc(C)c3cc12 |  |  | 8 |  |  | 25 | >150 | LC50 [17]: 0.7 µM; LC50 [18]: > 100 µM
7 | CC[N+](CC)(CC)Cc1c(C)oc2c(C)c3oc(=O)cc(C)c3cc12.[Cl-] |  | 16 | 5 | 7 |  | 27 |  | O2 production [2]: 66%
8 | CC[N+](CC)(CC)Cc1c2ccoc2c(OC)c2oc(=O)ccc12 |  |  | 7 |  |  | 20 |  | 
9 | CCOc1cc(OCC)c2ccc(=O)oc2c1 |  |  | 0.7 |  |  | 40 |  | 
10 | COCc1c2ccoc2c(OC)c2oc(=O)ccc12 |  |  | 3 |  |  | 14 |  | LC50 [17]: > 100 µM; LC50 [18]: > 100 µM
11 | CCOc1cc(OCC)c2c(COC)cc(=O)oc2c1 |  |  | 1.8 |  |  | 35 |  | 
12 | O=c1ccc2cc3c(-c4ccccc4)coc3cc2o1 |  |  | 1.4 |  |  | 68 |  | 
13 | COc1c2occc2cc2ccc(=O)oc12 [METHOXSALEN] | > 100 | 10 | 4 | 1 | 2200 | 5 | >40 | O2 production [16]: 9%
14 | Cc1cc(=O)oc2cc3c(cc12)C(C)CO3 (centres undefined) |  |  | 22 |  |  | 45 | >4 | LC50 [17]: 25 µM; LC50 [18]: > 100 µM
15 | COc1c2c(cc3ccc(=O)oc13)CCO2 |  |  | 5 |  |  | 4 |  | 
16 | CCOCc1c(C)oc2c(C)c3oc(=O)cc(C)c3cc12 |  | > 20 | 6 | 1 |  | 55 |  | O2 production [2]: 50%
17 | CCOc1c2ccoc2c(OCC)c2oc(=O)ccc12 | > 100 | 0.5 | 14 | 0.5 | > 100000 | 75 |  | Kd [3]: 28 µM; O2 production [16]: -4%; Kd [11]: 167 µM; Kd [13]: 23 µM; Kd [14]: 178 µM
18 | COc1c2occc2c(COC(C)C)c2ccc(=O)oc12 |  |  | 3 |  |  | 10 |  | 
19 | C=CCOCc1c2ccoc2c(OC)c2oc(=O)ccc12 |  |  | 6 |  |  | 24 |  | 
20 | COCc1cc(=O)oc2cc3occ(C)c3cc12 | > 100 | > 20 | 17 | 0.5 | 2500 | 52 | >40 | Kd [3]: 90 µM; O2 production [16]: 43%; Kd [11]: 56 µM; Kd [13]: 18 µM; Kd [14]: 213 µM
21 | Cc1coc2cc3oc(=O)ccc3cc12 | > 100 | 9 | 15 | 1 | 500 | 63 | >200 | O2 production [16]: 71%
22 | COc1c2ccoc2c(OC)c2oc(=O)ccc12 [ISOPIMPINELLIN] | > 100 | 1 |  | 0.5 | > 100000 |  |  | O2 production [2]: -5%
23 | Cc1coc2cc3oc(=O)cc(CO)c3cc12 |  |  | 4 |  |  | 11 |  | 
24 | COCc1c(C)oc2c(C)c3oc(=O)cc(C)c3cc12 | > 100 | > 20 | 11 | 0.5 | 20000 | 31 | >5 | O2 production [2]: 50%
